The structures appear in SMILES notation. Values after ≈ are worked out from the molar mass of the structure shown. Active and inactive are the calls of the source. The rule behind the calls is not given here.

Usually CC50 stands for the concentration that lowers cell viability or growth by half. Low values mean harm at low concentration, high ones better tolerance by the cells. By Kb is commonly meant the equilibrium dissociation constant of an antagonist, usually derived from a functional assay. Usually IC50 stands for the midpoint of a concentration-inhibition curve. The term solubility (kinetic) denotes the concentration staying in solution when a stock, usually in DMSO, is diluted into the medium.

The target of data set [1] is T1, Prostaglandin D2 receptor (Homo sapiens) (UniProt Q13258).
T1 sequence (whole entry): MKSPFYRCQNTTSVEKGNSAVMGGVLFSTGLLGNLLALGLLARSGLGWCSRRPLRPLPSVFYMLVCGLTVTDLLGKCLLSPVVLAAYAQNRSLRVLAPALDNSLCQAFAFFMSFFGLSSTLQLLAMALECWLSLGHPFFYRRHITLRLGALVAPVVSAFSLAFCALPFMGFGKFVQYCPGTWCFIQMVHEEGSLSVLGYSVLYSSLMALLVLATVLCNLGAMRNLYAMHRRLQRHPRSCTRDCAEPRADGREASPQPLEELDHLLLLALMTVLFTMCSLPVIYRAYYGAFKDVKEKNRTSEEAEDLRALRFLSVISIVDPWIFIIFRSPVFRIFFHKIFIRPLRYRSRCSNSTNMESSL
The data set can be described thus: Antagonist activity at human DP1 receptor overexpressed in rat C6 cells assessed as inhibition of BW245C-induced cAMP accumulation incubated for 10 mins prior to BW245C addition measured after 40 mins by TR-FRET assay. Format: functional, cell-based.

The next data set has as its system C6. As to the kind of experiment: Cytotoxicity against rat C6 cells after 48 hrs. Format: cell-based. Conditions: c6, 48 h. The procedure, abridged: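 C6G cells are incubated with compound for 48 h, then cell viability is measured and CC50 derived.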
Data set [2] can be described thus: Metabolic stability in mouse liver microsomes assessed as compound remaining at 1 to 10 uM after 60 mins. Format: ADME, Microsome. The following applies: read-out: Stability.
For data set [3], the target named is Prostaglandin E2 receptor EP4 subtype (Homo sapiens) (UniProt P35408). The data set can be described thus: Antagonist activity at human EP4 receptor overexpressed in rat C6 cells assessed as inhibition of PGE2-induced cAMP accumulation incubated for 10 mins prior to PGE2 addition measured after 40 mins by TR-FRET assay. Format: functional, cell-based. For orientation: cAMP levels reflect the balance of adenylyl cyclase and phosphodiesterase activity.
Prostaglandin E2 receptor EP4 subtype (Homo sapiens), sequence (P35408 whole entry): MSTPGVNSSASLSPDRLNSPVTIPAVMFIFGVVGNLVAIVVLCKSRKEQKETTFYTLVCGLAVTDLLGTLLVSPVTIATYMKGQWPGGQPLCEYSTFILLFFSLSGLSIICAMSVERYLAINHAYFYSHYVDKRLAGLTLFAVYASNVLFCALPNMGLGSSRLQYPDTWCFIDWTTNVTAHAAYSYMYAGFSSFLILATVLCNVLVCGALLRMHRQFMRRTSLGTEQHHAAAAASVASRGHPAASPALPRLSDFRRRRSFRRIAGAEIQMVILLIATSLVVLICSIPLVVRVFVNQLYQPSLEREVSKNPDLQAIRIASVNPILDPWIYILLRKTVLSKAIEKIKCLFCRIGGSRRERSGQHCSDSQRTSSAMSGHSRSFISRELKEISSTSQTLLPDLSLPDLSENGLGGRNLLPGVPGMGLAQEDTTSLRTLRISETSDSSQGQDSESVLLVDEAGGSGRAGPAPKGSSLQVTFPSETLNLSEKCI

Data set [4] is described as follows: Metabolic stability in human liver microsomes assessed as compound remaining at 1 to 10 uM after 60 mins. Conditions: read-out: Stability. Format: ADME, Microsome.
The target of data set [5] is Prostacyclin receptor (Homo sapiens) (UniProt P43119). As to the kind of experiment: Antagonist activity at human IP receptor overexpressed in rat C6 cells assessed as inhibition of iloprost-induced cAMP accumulation incubated for 10 mins prior to iloprost addition measured after 40 mins by TR-FRET assay. Format: functional, cell-based.
Prostacyclin receptor (Homo sapiens), sequence (P43119 whole entry): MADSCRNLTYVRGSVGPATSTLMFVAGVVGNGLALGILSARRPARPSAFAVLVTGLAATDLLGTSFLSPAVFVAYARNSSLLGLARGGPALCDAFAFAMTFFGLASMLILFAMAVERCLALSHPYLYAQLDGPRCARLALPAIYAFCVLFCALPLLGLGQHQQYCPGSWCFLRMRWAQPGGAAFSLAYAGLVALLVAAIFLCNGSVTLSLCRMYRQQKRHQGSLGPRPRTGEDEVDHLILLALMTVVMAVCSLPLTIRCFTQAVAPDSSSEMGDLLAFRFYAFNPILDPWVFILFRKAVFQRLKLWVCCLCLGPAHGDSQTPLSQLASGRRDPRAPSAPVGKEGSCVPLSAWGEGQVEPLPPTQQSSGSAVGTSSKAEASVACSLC
Data set [6] addresses T2, Prostaglandin E2 receptor EP2 subtype (Homo sapiens, UniProt P43116). As to the kind of experiment: Competitive antagonist activity at human EP2 receptor overexpressed in rat C6 cells by Schild plot analysis. Format: cell-based.
Data set [7] addresses T2, Prostaglandin E2 receptor EP2 subtype. As to the kind of experiment: Antagonist activity at human EP2 receptor overexpressed in rat C6 cells assessed as inhibition of PGE2-induced cAMP accumulation incubated for 10 mins prior to PGE2 addition measured after 40 mins by TR-FRET assay. In kind it is functional, cell-based.
A short description of data set [8]: Aqueous solubility of the compound in PBS buffer at pH 7.0 by nephelometry. Format: physicochemical.
The test system of another data set is Nucleic Acid. As to the kind of experiment: Ratio of drug level in brain to plasma in C57BL/6 mouse at 10 mg/kg, ip. In kind it is ADME, organism-based. Further details: dose 10 mg/kg, route intraperitoneal. The procedure, abridged: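 Female C57BL/6 mice dosed 10 mg/kg i.p. Plasma prepared from blood, and brain tissue collected at 1 h. Brain-to-plasma concentration ratio calculated from the two levels.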

The target of data set [9] is Prostaglandin E2 receptor EP2 subtype (Mus musculus) (UniProt Q62053). The data set can be described thus: Inhibition of EP2 receptor-mediated mouse P388D1 macrophage activation assessed as inhibition of butaprost-induced IL-1beta mRNA expression at 10 uM incubated for 1 hr prior to butaprost-challenge measured after 2 hrs by qRT-PCR analysis. An outline of the steps: (§1)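 P388D1 mouse macrophages pretreated 1 h with 10 μM antagonist or vehicle, then stimulated 2 h with EP2-selective agonist butaprost (10 μM). Inflammatory mediator mRNA quantified by qRT-PCR; n = 3–4, mean ± SEM, one-way ANOVA with post hoc Bonferroni test.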
Prostaglandin E2 receptor EP2 subtype (Mus musculus), sequence (Q62053 whole entry): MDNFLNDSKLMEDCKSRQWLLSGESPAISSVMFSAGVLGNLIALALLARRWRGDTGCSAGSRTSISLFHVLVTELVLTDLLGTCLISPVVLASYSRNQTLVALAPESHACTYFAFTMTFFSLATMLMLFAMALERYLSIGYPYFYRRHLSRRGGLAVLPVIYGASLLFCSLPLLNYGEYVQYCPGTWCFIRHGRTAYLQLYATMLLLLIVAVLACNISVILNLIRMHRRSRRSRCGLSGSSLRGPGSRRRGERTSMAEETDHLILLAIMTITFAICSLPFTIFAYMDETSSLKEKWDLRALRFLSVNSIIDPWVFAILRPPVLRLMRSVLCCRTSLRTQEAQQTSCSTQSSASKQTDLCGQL
(In qPCR the cycle at which signal appears reflects the starting amount.)

The target is the same in data set [10]. As to the kind of experiment: Inhibition of EP2 receptor-mediated mouse P388D1 macrophage activation assessed as inhibition of butaprost-induced COX-2 mRNA expression at 10 uM incubated for 1 hr prior to butaprost-challenge measured after 2 hrs by qRT-PCR analysis. The procedure, abridged: as §1
Data set [11] has as its target Beta-2 adrenergic receptor (Homo sapiens) (UniProt P07550). As to the kind of experiment: Inhibition of beta2-adrenergic receptor (unknown origin) overexpressed in rat C6G cells up to 40 uM by TR-FRET assay. Format: cell-based. (In general: In TR-FRET formats the signal depends on donor and acceptor labels being close together.)
For data set [12], the target named is Prostaglandin E2 receptor EP2 subtype (Mus musculus) (UniProt Q62053). As to the kind of experiment: Inhibition of EP2 receptor-mediated mouse P388D1 macrophage activation assessed as inhibition of butaprost-induced IL-12 mRNA expression at 10 uM incubated for 1 hr prior to butaprost-challenge measured after 2 hrs by qRT-PCR analysis. The procedure, abridged: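 P388D1 macrophage line pretreated 1 h with test agent at 10 μM or vehicle, then stimulated with the EP2-selective agonist butaprost (10 μM) for 2 h. Inflammatory mediator mRNA quantified by qRT-PCR. n = 3–4, mean ± SEM, one-way ANOVA with post hoc Bonferroni test.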

Data set [13] is described as follows: Inhibition of Staphylococcus aureus NadD.
Data set [14] can be described thus: Plasma concentration in C57BL/6 mouse at 5 mg/kg, ip after 30 mins. Format: ADME, organism-based. Further details: dose 5 mg/kg, route intraperitoneal. The procedure, abridged:
(§2)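 Female C57BL/6 mice dosed 10 mg/kg by oral gavage or 5 mg/kg i.p. in 10% DMSO/70% PEG400/20% sterile water. Blood drawn at five time points from 0.5 to 8 h and processed to plasma. Compound concentration in plasma measured; n = 3 mice per time point, mean ± SEM.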

Data set [15] concerns the target Prostaglandin E2 receptor EP4 subtype (Homo sapiens) (UniProt P35408). As to the kind of experiment: Inhibition of human EP4 receptor overexpressed in rat C6G cells up to 40 uM by TR-FRET assay. In kind it is cell-based.
Data set [16] deals with Prostaglandin E2 receptor EP2 subtype (Mus musculus) (UniProt Q62053). The data set can be described thus: Inhibition of EP2 receptor-mediated mouse P388D1 macrophage activation assessed as inhibition of butaprost-induced IL-17 mRNA expression at 10 uM incubated for 1 hr prior to butaprost-challenge measured after 2 hrs by qRT-PCR analysis. The procedure, abridged:
as §1

Data set [17] has the same target. As to the kind of experiment: Inhibition of EP2 receptor-mediated mouse P388D1 macrophage activation assessed as inhibition of butaprost-induced IL-23 mRNA expression at 10 uM incubated for 1 hr prior to butaprost-challenge measured after 2 hrs by qRT-PCR analysis. An outline of the steps:
as §1

Data set [18] has as its system Brain. The data set can be described thus: Drug uptake in C57BL/6 mouse brain at 10 mg/kg, ip after 1 hr. In kind it is ADME, organism-based. The arrangement: dose 10 mg/kg, route intraperitoneal. Conditions: in vivo. The procedure, abridged: (§3)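 Female C57BL/6 mice dosed 10 mg/kg by oral gavage or 5 mg/kg i.p. (10 mg/kg i.p. also examined for brain) in vehicle of 10% DMSO, 70% PEG400, 20% sterile water. Brain tissue collected at 1 and 2 h post-dose; brain-to-plasma ratio reported.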

Data set [19] deals with Prostaglandin E2 receptor EP2 subtype (Mus musculus) (UniProt Q62053). The data set can be described thus: Inhibition of EP2 receptor-mediated mouse P388D1 macrophage activation assessed as inhibition of butaprost-induced IL-6 mRNA expression at 10 uM incubated for 1 hr prior to butaprost-challenge measured after 2 hrs by qRT-PCR analysis. The procedure, abridged:
as §1

Data set [20] relates to Brain. The data set can be described thus: Drug uptake in C57BL/6 mouse brain at 5 mg/kg, ip after 1 to 2 hrs. Format: ADME, organism-based. The arrangement: dose 5 mg/kg, route intraperitoneal. Conditions: in vivo. The procedure, abridged:
as §3

Data set [21] relates to Brain. The data set can be described thus: Drug uptake in C57BL/6 mouse brain at 10 mg/kg, po after 1 to 2 hrs. Conditions: in vivo. The arrangement: dose 10 mg/kg, route oral. Format: ADME, organism-based. The procedure, abridged:
as §3

Data set [22] has as its target Prostaglandin E2 receptor EP2 subtype (Mus musculus) (UniProt Q62053). As to the kind of experiment: Inhibition of EP2 receptor-mediated mouse P388D1 macrophage activation assessed as inhibition of butaprost-induced TNF-alpha mRNA expression at 10 uM incubated for 1 hr prior to butaprost-challenge measured after 2 hrs by qRT-PCR analysis. An outline of the steps: as §1

A short description of data set [23]: Plasma concentration in C57BL/6 mouse at 10 mg/kg, po after 30 mins. In kind it is ADME, organism-based. Further details: dose 10 mg/kg, route oral. An outline of the steps: as §2

T2 sequence (P43116 whole entry): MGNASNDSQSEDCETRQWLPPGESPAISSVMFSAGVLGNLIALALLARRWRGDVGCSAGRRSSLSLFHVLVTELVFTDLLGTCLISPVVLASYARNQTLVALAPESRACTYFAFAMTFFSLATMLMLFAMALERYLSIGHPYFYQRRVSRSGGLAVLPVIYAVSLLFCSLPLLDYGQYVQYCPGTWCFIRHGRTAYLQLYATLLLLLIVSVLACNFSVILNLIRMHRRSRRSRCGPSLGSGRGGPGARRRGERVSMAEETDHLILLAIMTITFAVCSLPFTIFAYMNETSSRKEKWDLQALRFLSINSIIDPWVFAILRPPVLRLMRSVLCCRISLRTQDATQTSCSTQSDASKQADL
Beta-2 adrenergic receptor (Homo sapiens), sequence (P07550 whole entry, looked up): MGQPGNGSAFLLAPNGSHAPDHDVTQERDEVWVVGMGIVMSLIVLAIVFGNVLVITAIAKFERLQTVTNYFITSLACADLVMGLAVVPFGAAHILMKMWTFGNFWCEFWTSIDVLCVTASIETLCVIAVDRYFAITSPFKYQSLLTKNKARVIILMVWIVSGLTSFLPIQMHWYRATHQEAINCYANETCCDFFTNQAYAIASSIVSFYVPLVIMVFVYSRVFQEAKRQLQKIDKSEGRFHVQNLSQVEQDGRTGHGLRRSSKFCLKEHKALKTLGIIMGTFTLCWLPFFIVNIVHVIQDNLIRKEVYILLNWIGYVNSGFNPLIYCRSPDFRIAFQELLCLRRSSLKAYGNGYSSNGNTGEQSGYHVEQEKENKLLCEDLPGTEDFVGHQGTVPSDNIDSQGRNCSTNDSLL

`COc1cc(NS(=O)(=O)c2ccc(NC(=S)NC(=O)/C=C/c3ccc(F)cc3)cc2)ncn1`: the KB entry in data set [1] was “inactive”. In the data set with C6, this molecule gave a CC50 of 378 µM. Further, the remaining at 1 h, up to 10 µM in data set [2] and in data set [4] was 40% throughout. Further, the Kb in data set [3] turned out to be 18.2 µM.

With `COc1ccc(NS(=O)(=O)c2ccc(NC(=S)NC(=O)/C=C/c3ccc(C)cc3)cc2)nn1`, in data set [1], the KB result was “inactive”. For the same molecule, the results for the Kb in [5], in [6] and in [3] were 360 nM, 13.3 nM and 20.5 µM, respectively. For the same molecule, the midpoint of cytotoxicity with C6, the CC50, lay at 150 µM.

Consider `CCc1nnc(NS(=O)(=O)c2ccc(NC(=S)NC(=O)/C=C/c3cccs3)cc2)s1`, for which the Kb in [5] amounted to 2260 nM. The CC50 with C6 came out at 330 µM.

For `CCc1nnc(NS(=O)(=O)c2ccc(NC(=S)NC(=O)/C=C/c3ccc(F)cc3)cc2)s1`, the results for the IC50 in data set [7] and in data set [13] were 1600 nM and 4.5 µM, respectively. The inhibition entry in [7] was “Dose-dependent effect”. In addition, the kinetic solubility in data set [8] turned out to be 71 µg/mL (≈ 144 µM). The BPR in the data set with Nucleic Acid is 0.02. Moreover, the inhibition entry in [9], in data set [10], in data set [12], in data set [16], in [17] and in [19] was “Active” in each case. Besides, in [22], the inhibition result is “Active”. The inhibition result in [11] and in data set [15] was “inactive” in each case. In addition, the concentration at 0.5 h in [14] was 30 µM; in data set [23] it was 12 µM. Also, the Drug uptake entry in the data set with Brain [18] is “Active”; in the data set with Brain [20] it was “Not Active”; with Brain [21], “Not Active”. In the data set with C6, this molecule came in with a CC50 of 326 µM. The remaining at 1 h, up to 10 µM in [2] and in data set [4] was 40% in each case.

With `CCc1nnc(NS(=O)(=O)c2ccc(NC(=S)NC(=O)/C=C/c3ccccc3)cc2)s1`, in data set [1], the Kb was 9.8 µM. In the data set with C6, the CC50 was 370 µM.

For `COc1cc(NS(=O)(=O)c2ccc(NC(=S)NC(=O)c3cccs3)cc2)nc(OC)n1`, the Kb in data set [1] stood at 25.2 µM; in [5], 5900 nM. In the data set on C6, this molecule had a CC50 of 258 µM.

On to `CCc1nnc(NS(=O)(=O)c2ccc(NC(=S)NC(=O)c3ccc(OC)cc3)cc2)s1`, for which the values for the Kb in data set [1] and in data set [5] were 16.1 µM and 1730 nM, respectively. Besides, in the data set on C6, the midpoint of cytotoxicity, the CC50, lay at 186 µM.

Turning to `COc1cc(NS(=O)(=O)c2ccc(NC(=S)NC(=O)c3sc4cc(F)ccc4c3Cl)cc2)nc(OC)n1`, the Kb in [1] is 8.7 µM; in data set [5], 21000 nM; in data set [6], 108 nM; in data set [3], 0.7 µM. The molecule further gave a CC50 with C6 of 96 µM.

Consider `CCc1nnc(NS(=O)(=O)c2ccc(NC(=S)NC(=O)/C=C/c3ccc(OC)cc3)cc2)s1`, for which the Kb was 46.6 µM in data set [1], 360 nM in [5], 34.5 nM in data set [6] and 13 µM in data set [3]. The CC50 with C6 is 365 µM.

(Values after ChEMBL document CHEMBL2407059, “Discovery and characterization of carbamothioylacrylamides as EP2 selective antagonists” (ACS Med Chem Lett, 2013).)
